In ChEMBL document CHEMBL1131060, “Salicylhydrazine-containing inhibitors of HIV-1 integrase: implication for a selective chelation in the integrase active site” (J Med Chem, 1998):

Tests used:
CCRF-CEM [1] = assay: Effective concentration was evaluated on HIV-1 infected CEM cells.; assay type: functional, cell-based; conditions: Homo sapiens
Outline: (§1)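 CEM T4 lymphocytes, exponentially growing, 5000 cells/well, infected with thawed HIV-1 stock at m.o.i. ~0.1. Compounds dissolved in DMSO, diluted 1:100 in medium, final 1:200. Uninfected drug-treated cells served as toxicity control. Incubation 6 days at 37 °C, 5% CO2. Viability read by XTT formazan absorbance, with microscopic confirmation of protection.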

CCRF-CEM [2] = assay: Tested for HIV-1 replication in CEM cells.; assay type: functional, cell-based; conditions: Homo sapiens; outline: as §1
[3] = target: T1, Human immunodeficiency virus type 1 integrase (Human immunodeficiency virus 1, UniProt Q7ZJM1); assay: Inhibition of HIV-1 integrase enzyme at 3`- processing stage of DNA integration
[4] = target: T1, Human immunodeficiency virus type 1 integrase; assay: Inhibitory concentration as 50% inhibition of HIV-1 integrase enzyme at strand transfer stage of DNA integration.
CCRF-CEM [5] = assay: Effective concentration was evaluated on HIV-1 infected CEM cells. (NR-not reached due to cytotoxicity.); assay type: functional, cell-based; outline: as §1
[6] = target: T1, Human immunodeficiency virus type 1 integrase; assay: Inhibitory concentration was evaluated as 50% inhibition of HIV-1 integrase enzyme at 3`- processing stage of DNA integration in experiment II
[7] = target: T1, Human immunodeficiency virus type 1 integrase; assay: Inhibitory concentration was evaluated as 50% inhibition of HIV-1 integrase enzyme at strand transfer stage of DNA integration in experiment I
Outline: (§2)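 Purified recombinant HIV-1 integrase (200 nM final) preincubated with inhibitor for 30 min at 30 °C in MOPS/HEPES pH 7.2–7.5 buffer containing 7.5 mM MnCl2 and 10% DMSO. 20 nM 5'-32P-labeled 21-mer duplex oligonucleotide (AE117/AE118) added, then 1 h more. Strand transfer products resolved on denaturing 20% polyacrylamide/urea gels and quantified by phosphorimaging. % inhibition plotted against drug concentration to read IC50.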

[8] = target: T1, Human immunodeficiency virus type 1 integrase; assay: Inhibitory concentration was evaluated as 50% inhibition of HIV-1 integrase enzyme at 3`- processing stage of DNA integration in experiment I
[9] = target: T1, Human immunodeficiency virus type 1 integrase; assay: Inhibitory concentration was evaluated as 50% inhibition of HIV-1 integrase enzyme at strand transfer stage of DNA integration in experiment II; outline: as §2
CCRF-CEM [10] = assay: Effective concentration was evaluated on HIV-1 infected CEM cells; assay type: functional, cell-based; conditions: Homo sapiens; outline: as §1
CCRF-CEM [11] = assay: Effective concentration was evaluated on HIV-1 infected CEM cells.(NR-not reached due to cytotoxicity.); assay type: functional, cell-based, Homo sapiens; outline: as §1

T1 sequence (Q7ZJM1 whole entry): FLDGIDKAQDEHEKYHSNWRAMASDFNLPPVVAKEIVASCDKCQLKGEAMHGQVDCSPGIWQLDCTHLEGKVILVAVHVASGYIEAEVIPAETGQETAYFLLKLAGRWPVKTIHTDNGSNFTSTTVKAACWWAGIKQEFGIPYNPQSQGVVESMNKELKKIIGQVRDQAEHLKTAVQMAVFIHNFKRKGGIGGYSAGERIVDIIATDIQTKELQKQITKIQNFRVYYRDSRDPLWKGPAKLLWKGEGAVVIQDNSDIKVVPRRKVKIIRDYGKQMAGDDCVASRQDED

CC1=NN(C(=O)c2ccc(Cl)cc2)C(=O)/C1=C/c1ccc(O)cc1
EC50 (CCRF-CEM [1]): > 15 µM | IC50 (CCRF-CEM [2]): > 15 µM | IC50 [3]: > 293 µM | IC50 [4]: > 293 µM

O=C(NN1C(=O)C(Cl)C1c1ccc([N+](=O)[O-])cc1)c1ccccc1O (stereo not drawn)
IC50 (CCRF-CEM [2]): > 10 µM | EC50 (CCRF-CEM [5]): Not reached | IC50 [6]: 168 µM | IC50 [7]: 155 µM | IC50 [8]: 192 µM | IC50 [9]: 83 µM

COc1ccc(/C=C2/C(=O)N(C(=O)c3ccccc3O)N=C2C)cc1
IC50 (CCRF-CEM [2]): 0.053 µM | IC50 [3]: 0.9 µM | EC50 (CCRF-CEM [5]): Not reached | IC50 [4]: 0.6 µM

O=C(O)c1ccccc1C(=O)NNC(=O)c1ccccc1C(=O)O
IC50 [3]: > 100 µM | IC50 [4]: > 100 µM

COc1cc(C(=O)NNC(=O)c2ccc(Cl)cc2)cc(OC)c1OC
IC50 [3]: > 100 µM | IC50 [4]: > 100 µM

O=C(NNC(=O)c1ccc(Br)cc1)c1ccc(Br)cc1
IC50 [3]: > 100 µM | IC50 [4]: > 100 µM

O=C(NNC(=O)c1cccc2ccccc12)c1ccccc1F
IC50 [3]: > 100 µM | IC50 [4]: > 100 µM

O=C(NN1C(=O)C(Cl)C1c1ccccc1O)c1ccccc1O (stereo not drawn)
IC50 (CCRF-CEM [2]): 8.2 µM | IC50 [3]: 300 µM | EC50 (CCRF-CEM [5]): Not reached | IC50 [4]: 264 µM

O=C(NNC(=O)c1cccc2ccccc12)c1ccccc1Br
IC50 [3]: > 100 µM | IC50 [4]: > 100 µM

O=C(NNC(=O)c1cccc2ccccc12)c1ccc(Cl)c(Cl)c1
IC50 [3]: > 100 µM | IC50 [4]: > 100 µM

O=C(NN1C(=O)C(Cl)C1c1ccccc1Cl)c1ccccc1O (stereo not drawn)
IC50 (CCRF-CEM [2]): > 14.8 µM | EC50 (CCRF-CEM [5]): Not reached | IC50 [6]: 248 µM | IC50 [4]: 94 µM | IC50 [8]: 241 µM

O=C(NNC(=O)c1ccc2ccccc2c1)c1ccc(Cl)c(Cl)c1
IC50 [3]: > 100 µM | IC50 [4]: > 100 µM

O=C(NNC(=O)c1ccccc1F)c1ccc2ccccc2c1
IC50 [3]: > 100 µM | IC50 [4]: > 100 µM

CC1=NN(C(=O)c2ccccc2O)C(=O)/C1=C/c1ccc(O)cc1
IC50 (CCRF-CEM [2]): 0.059 µM | IC50 [3]: 0.6 µM | EC50 (CCRF-CEM [5]): Not reached | IC50 [4]: 0.9 µM

COc1cc(C2C(Cl)C(=O)N2NC(=O)c2ccccc2O)cc(OC)c1OC (stereo not drawn)
IC50 (CCRF-CEM [2]): 4.4 µM | EC50 (CCRF-CEM [5]): Not reached | IC50 [6]: 75.7 µM | IC50 [4]: 73.7 µM | IC50 [8]: 68.8 µM

O=C(NN1C(=O)C(Cl)C1c1cccc(O)c1)c1ccccc1O (stereo not drawn)
IC50 (CCRF-CEM [2]): > 15 µM | EC50 (CCRF-CEM [5]): Not reached | IC50 [6]: 225 µM | IC50 [7]: 236 µM | IC50 [8]: 180 µM | IC50 [9]: 99 µM

COc1cc(/C=C2/C(=O)N(C(=O)c3ccc(Cl)cc3)N=C2C)cc(OC)c1OC
EC50 (CCRF-CEM [1]): > 17 µM | IC50 (CCRF-CEM [2]): > 17 µM | IC50 [3]: > 240 µM | IC50 [4]: > 240 µM

CC1=NN(C(=O)c2ccccc2O)C(=O)/C1=C/c1ccc([N+](=O)[O-])cc1
IC50 (CCRF-CEM [2]): 0.091 µM | IC50 [3]: 0.8 µM | EC50 (CCRF-CEM [5]): Not reached | IC50 [4]: 0.6 µM

O=C(NNC(=O)c1ccccc1Br)c1ccccc1Br
IC50 [3]: > 100 µM | IC50 [4]: > 100 µM

O=C(NNC(=O)c1ccccc1F)c1ccccc1F
IC50 [3]: > 100 µM | IC50 [4]: > 100 µM

CC1=NN(C(=O)c2ccc(Cl)cc2)C(=O)/C1=C/c1cccc([N+](=O)[O-])c1
EC50 (CCRF-CEM [10]): > 20 µM | IC50 (CCRF-CEM [2]): > 20 µM | IC50 [3]: > 270 µM | IC50 [4]: > 270 µM

O=C(NN1C(=O)C(Cl)C1c1ccc(O)cc1)c1ccccc1O (stereo not drawn)
IC50 (CCRF-CEM [2]): 10.3 µM | IC50 [3]: > 300 µM | EC50 (CCRF-CEM [5]): Not reached | IC50 [4]: 285 µM

Nc1ccccc1C(=O)NNC(=O)c1ccccc1N
EC50 (CCRF-CEM [10]): > 200 µM | IC50 (CCRF-CEM [2]): > 200 µM | IC50 [3]: > 100 µM | IC50 [4]: > 100 µM

O=C(NN1C(=O)C(Cl)C1c1cccc(Cl)c1)c1ccccc1O (stereo not drawn)
IC50 (CCRF-CEM [2]): > 74 µM | EC50 (CCRF-CEM [5]): Not reached | IC50 [6]: 202 µM | IC50 [4]: 125 µM | IC50 [8]: 155 µM

CC1=NN(C(=O)c2ccccc2O)C(=O)/C1=C/c1ccccc1O
IC50 (CCRF-CEM [2]): 0.062 µM | EC50 (CCRF-CEM [5]): Not reached | IC50 [4]: 2.8 µM

COc1cc(C(=O)NNC(=O)c2ccc(Cl)c(Cl)c2)cc(OC)c1OC
IC50 [3]: > 100 µM | IC50 [4]: > 100 µM

COc1ccc(/C=C2/C(=O)N(C(=O)c3ccc(Cl)cc3)N=C2C)cc1OC
EC50 (CCRF-CEM [1]): > 35 µM | IC50 (CCRF-CEM [2]): > 35 µM | IC50 [3]: > 260 µM | IC50 [4]: > 260 µM

CC1=NN(C(=O)c2ccc(Cl)cc2)C(=O)/C1=C/c1cccc(O)c1
EC50 (CCRF-CEM [1]): > 8 µM | IC50 (CCRF-CEM [2]): > 8 µM | IC50 [3]: > 293 µM | IC50 [4]: > 293 µM

O=C(NNC(=O)c1ccc(Cl)c(Cl)c1)c1ccccc1
IC50 [3]: > 100 µM | IC50 [4]: > 100 µM

COc1ccc(C2C(Cl)C(=O)N2NC(=O)c2ccccc2O)cc1OC (stereo not drawn)
IC50 (CCRF-CEM [2]): > 50 µM | EC50 (CCRF-CEM [5]): Not reached | IC50 [6]: 109 µM | IC50 [4]: 106 µM | IC50 [8]: 125 µM

O=C(NN1C(=O)C(Cl)C1c1c(O)ccc2ccccc12)c1ccccc1O (stereo not drawn)
IC50 [3]: 127 µM | IC50 [4]: 222 µM

COc1cc(/C=C2/C(=O)N(C(=O)c3ccccc3O)N=C2C)cc(OC)c1OC
IC50 (CCRF-CEM [2]): 0.24 µM | IC50 [3]: 2 µM | EC50 (CCRF-CEM [5]): Not reached | IC50 [4]: 2 µM

COc1ccc(/C=C2/C(=O)N(C(=O)c3ccccc3O)N=C2C)cc1OC
IC50 (CCRF-CEM [2]): 0.15 µM | EC50 (CCRF-CEM [5]): Not reached

CC1=NN(C(=O)c2ccccc2O)C(=O)/C1=C/c1ccco1
IC50 (CCRF-CEM [2]): 0.6 µM | IC50 [3]: 2.7 µM | EC50 (CCRF-CEM [5]): Not reached | IC50 [4]: 2 µM

O=C(NNC(=O)c1ccc(Cl)cc1Cl)c1ccc2ccccc2c1
IC50 [3]: > 100 µM | IC50 [4]: > 100 µM

CCOc1ccccc1C(=O)NNC(=O)c1ccccc1OCC
IC50 [3]: > 100 µM | IC50 [4]: > 100 µM

CC1=NN(C(=O)c2ccc(Cl)cc2)C(=O)/C1=C/c1ccccc1O
EC50 (CCRF-CEM [1]): > 21 µM | IC50 (CCRF-CEM [2]): > 21 µM | IC50 [3]: > 293 µM | IC50 [4]: > 293 µM

CC1=NN(C(=O)c2ccc(Cl)cc2)C(=O)/C1=C/c1ccc(Cl)cc1
EC50 (CCRF-CEM [1]): > 10 µM | IC50 (CCRF-CEM [2]): > 10 µM | IC50 [3]: > 280 µM | IC50 [4]: > 280 µM

COc1cc(C2C(Cl)C(=O)N2NC(=O)c2ccccc2O)ccc1O (stereo not drawn)
IC50 (CCRF-CEM [2]): > 27.5 µM | IC50 [3]: > 275 µM | EC50 (CCRF-CEM [5]): Not reached | IC50 [4]: 262 µM

COc1cc(/C=C2/C(=O)N(C(=O)c3ccccc3O)N=C2C)ccc1O
IC50 [3]: 0.8 µM | EC50 (CCRF-CEM [5]): Not reached | IC50 [4]: 0.6 µM

O=C(NNC(=O)c1ccccc1O)c1ccccc1O
EC50 (CCRF-CEM [11]): Not reached | IC50 (CCRF-CEM [2]): 0.1 µM

CC1=NN(C(=O)c2ccccc2O)C(=O)/C1=C/c1cccc(O)c1
IC50 [3]: 0.9 µM | EC50 (CCRF-CEM [5]): Not reached | IC50 [4]: 7.4 µM

COc1ccc(C2C(Cl)C(=O)N2NC(=O)c2ccccc2O)cc1 (stereo not drawn)
IC50 (CCRF-CEM [2]): > 144 µM | IC50 [3]: 288 µM | IC50 [4]: 167 µM

O=C(NNC(=O)c1ccc(Cl)c(Cl)c1)c1ccc(Cl)c(Cl)c1
IC50 [3]: > 100 µM | IC50 [4]: > 100 µM

CC1=NN(C(=O)c2ccccc2O)C(=O)/C1=C/c1cccc([N+](=O)[O-])c1
IC50 (CCRF-CEM [2]): 0.098 µM | IC50 [3]: 1.4 µM | EC50 (CCRF-CEM [5]): Not reached | IC50 [4]: 2.6 µM
